Shown are actives, neighbours in structure and some others; about 12% of the full set was active somewhere.
L major viab – Leishmania major promastigote growth inhibition, primary screen; Leishmania major promastigotes, resazurin fluorescence viability; 200,000 compounds, 9% hits; inhibition, % at 10 µM; in the data active = inhibition above about 50%;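 note: promastigotes grown with compound for 44 hours at 28 °C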
ROMK primary – ROMK potassium channel modulators, primary screen, cell-based, thallium flux, MLSMR library; ATP-sensitive inward rectifier potassium channel 1 (Homo sapiens), P48048; Tet-inducible ROMK, thallium flux fluorescence; actives lie on both sides; B-score at 10 µM; 130,000 compounds, 2% hits; AID 1918, 2009;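 active = signal ratio slope over the read window, or its plate-corrected B-score, at least 3 SD from the plate mean, either direction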;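 note: B-score of the F/F0 ratio slope over 7 to 12 s after thallium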
Diaph inh CS – diaphorase inhibitors and chemical oxidizers, primary screen, counter-screen for diaphorase-coupled primary assays, biochemical, uHTS, resorufin fluorescence. inhibition, % at 20 µM. 190,000 compounds, 0.69% hits. diaphorase resazurin-to-resorufin fluorescence, NADH, 16 min; bacterial (C. kluyveri) enzyme, not human;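 active = primary screen inhibition at 20 µM above a set limit, cut at about 50% in these data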;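 note: plate controls were DMSO with full reaction for no effect and wells lacking NADH for full effect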
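Test system: bacterial diaphorase enzyme (C. kluyveri); Quantity: 0.14 U/mL diaphorase, enzyme working solution; Times: reaction incubation of 16 min at room temperature; Measured by: fluorescence of resorufin formed from resazurin, Ex 544/Em 590 nm; Benchmarks: positive control minus NADH, DMSO neutral control.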
Diaph act CS – compounds boosting diaphorase resazurin reduction – biochemical, uHTS, resorufin fluorescence, counter-screen for diaphorase-coupled primary assays, primary screen; Diaphorase/resazurin coupled assay, 16 min; hits give high values; 1 = vehicle wells, 0 = NADH-free wells; activation factor at 20 µM; 190,000 compounds, 0.005% hits; AID 1229, 2008;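 active = diaphorase activity raised at least twofold by the compound at 20 µM; inactive = activation factor below 2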
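test system = bacterial diaphorase enzyme (C. kluyveri) | quantity = enzyme 0.07 U/mL final | reagent = NADH substrate 0.114 mM plus resazurin dye 0.1 mM, final | incubation = 16 min enzyme reaction, ambient temperature | buffer or medium = HEPES pH 7.4 buffer with MgCl2 and Tween 20 | signal = fluorescence of resorufin, 544 nm excitation, 590 nm emission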
Cl transport mod – KCC2 cotransporter modulators, thallium flux, primary screen, cell-based, HEK293 KCC2, FluoZin-2 fluorescence, MLSMR | 190,000 compounds, 2.2% hits | AID 1456, 2008 | B-score of Tl+ flux slope (higher = more flux/activation; lower = inhibition) at 10 µM | KCC2 cells, thallium flux FluoZin-2 fluorescence;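 active = thallium flux slope and its plate-corrected score both differing from the plate sample mean at a set confidence after two filtering rounds, in either direction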;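 note: slope of fluorescence scaled to starting intensity during 10 to 20 s after thallium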
WT yeast gro inh – growth inhibition of WT strain, primary screen, mitochondrial fusion inhibitor project, WT and mutant strains, chemical genetic | mitochondrial fusion phenotypic screen | inhibition, % at 10 µM | 190,000 compounds, 2.1% hits; in the data active = inhibition above about 58%; tested in S. cerevisiae
An asterisk follows results filed as active; . = not tested or not shown.

SMILES	L major viab	ROMK primary	Diaph inh CS	Diaph act CS	Cl transport mod	WT yeast gro inh
CCOC(=O)N1CCN(CC(O)c2ccccc2)CC1 (stereo not given)	-3.3	1.09	-0.1	1	-0.553	3.1
O=S1(=O)CCN(Cc2cccc(C(F)(F)F)c2)CC1	-4.2	-0.855	-8.6	1.1	-0.212	1.2
COc1cc(CNc2ccc(O)cc2)cc(Br)c1OCc1ccccc1	9.5	-0.00252	44.5	0.6	-2.24	7.4
CC1CN(C2CCN(S(=O)(=O)c3ccccc3)CC2)CC(C)O1 (stereo not given)	80.7*	0.321	-1.8	1	0.595	-33.0
O=C(Cc1ccc2c(c1)CCCC2)Nc1ccc2ccccc2c1	-4.5	.	36.1	0.6	0.0565	-1.8
Cc1cc(C(F)F)nn1CC(=O)NC1C(=O)N2C(C(=O)O)=C(CSc3nnnn3C)CSC12 (stereo not given)	-2.6	0.392	-4.3	1	0.202	-3.8
FC(F)(F)c1cnc2c(-c3ccccc3)n[nH]c2c1	-6.1	-0.404	6.4	0.9	.	9.4
CCNc1nc(Oc2ccc(Cl)cc2Cl)cc(C(F)(F)F)n1	-0.4	.	2.0	1	.	52.2
Cc1cc(C(=O)Nn2c(C3CCCCC3)nc3ccccc3c2=O)ccc1[N+](=O)[O-]	13.5	-1.54	21.4	0.8	0.0421	73.8*
Cc1cc(N/N=C/c2ccncc2)nc2ccccc12	73.3*	0.267	0.7	1	-1.32	26.2
O=C(Oc1c(CN2CCOCC2)cc(Cl)c2cccnc12)c1ccccc1F	100.6*	-0.00673	50.5*	0.5	-0.142	-3.0
COc1ccc2oc(=O)c(-c3nnc(N)s3)cc2c1	6.1	-0.735	-2.0	1	-1.3	16.9
CCOC(=O)N1CCN(c2c(NCCc3ccccc3)c(=O)c2=O)CC1	-4.0	.	18.5	0.8	-0.22	-8.7
S=c1[nH]nc(-c2cc(-c3ccsc3)n[nH]2)n1-c1cccc2ccccc12	74.6*	0.136	32.0	0.7	0.0437	4.3
C/C(=N/NC(=O)CNC(=O)c1cccc(F)c1)c1ccc2c(c1)CCCC2	1.9	-0.512	-5.7	1.1	.	-3.1
O=C1CC(c2ccccc2)CN1C(=O)c1cncc(Br)c1 (stereo not given)	-4.1	.	-1.0	1	.	-12.3
CCOc1ccc2nc(Cl)c(C3CC(c4ccco4)=NN3S(=O)(=O)c3ccccc3)cc2c1 (stereo not given)	99.9*	0.504	14.7	0.9	-1.21	0.6
Cc1[nH]nc(SCC(=O)NCCc2ccccc2)c1[N+](=O)[O-]	-8.3	.	12.2	0.9	-1.04	-15.0
C/C(CC(C)(C)C1CCCCC1)=N\NC(N)=S	100.5*	-1.69	25.2	0.7	1.59	63.7
C(=N\Nc1nc2ccccc2[nH]1)/c1ccc2c(c1)OCCO2	.	.	.	.	-1.61	.
CC1(C)CC(=O)C2=C(C1)N(Cc1ccccc1)C(=O)C2(O)C(F)(F)F (stereo not given)	65.5*	.	11.0	0.9	-0.703	5.2
O=C(O)CC1(O)C(=O)N(Cc2ccccc2)c2ccccc21 (stereo not given)	-4.4	-0.00256	1.4	1	0.153	-10.3
c1ccc2c(NCC3CCCO3)nc(N3CCOCC3)nc2c1 (stereo not given)	9.0	0.402	.	.	.	0.1
CCNC(=S)Nc1ccc(OCC)cc1	65.3*	-0.0709	14.1	0.9	0.894	15.8
Cc1cc(N/N=C/c2cccc(Br)c2)nc2ccccc12	61.1*	-0.0979	-0.7	1	-0.897	67.1
SMILES	L major viab	ROMK primary	Diaph inh CS	Diaph act CS	Cl transport mod	WT yeast gro inh
C=CCNc1nc(-c2ccccn2)nnc1-c1ccccc1	99.7*	0.697	12.8	0.9	.	51.5
Cc1cc(C(=O)CSc2nnc(-c3cccs3)n2Cc2ccccc2)c(C)n1C	7.7	-1.01	14.2	0.9	-2.94	-1.1
c1ccc(OCCOCCN2CCc3ccccc3C2)cc1	98.0*	.	-0.4	1	-0.17	-10.6
CN(c1ccccc1)S(=O)(=O)c1cccc(NC(=O)CSc2nnc(N)s2)c1	78.1*	-1.36	13.5	0.9	-0.135	16.8
CCOC(=O)C1(Cc2ccccc2)CCCN(Cc2cnn(CC)c2)C1 (stereo not given)	16.4	0.537	25.7	0.7	0.0804	8.1
CCCCC(=O)Nc1ccc(S(=O)(=O)Nc2nccc(C)n2)cc1	-0.3	1.04	6.5	0.9	0.356	-14.4
CC(C)Nc1nc(-c2ccccn2)nc(-c2ccccc2)c1C#N	23.3	-0.214	-3.9	1	-1.12	-2.9
CC(C)c1ccc2oc(-c3cc(N)ccc3O)nc2c1	-3.2	2	-4.8	1	-0.0761	68.0*
Cc1cc(Cl)c(S(=O)(=O)Nc2cccc(O)c2)cc1OCC(N)=O	53.2*	0.326	9.6	0.9	0.0426	-8.6
Cc1cc(NS(=O)(=O)c2ccc(NC(=O)c3ccc(Br)o3)cc2)nc(C)n1	-2.0	0.188	7.6	0.9	-0.783	-5.6
O=C(O)c1ccccc1NC(=O)N1CCOCC1	-0.3	-0.251	9.0	0.9	0.216	3.3
Cc1ccc2c(CC(=O)OCC(=O)Nc3ccc(Cl)cn3)coc2c1	50.9*	.	26.5	0.7	-1.09	9.7
CN(C)/C=C/C(=O)c1cc(F)cc(C(F)(F)F)c1	-0.8	1.67	12.8	0.9	-0.294	-8.9
c1ccc2c(c1)oc1c(N3CCN(Cc4ccc5c(c4)OCO5)CC3)ncnc12	94.5*	-1.63	23.2	0.8	0.802	75.6*
CC1(C)C2CC=C(/C=N/NC(=O)c3ccccc3Br)C1C2 (stereo not given)	99.6*	-0.263	3.3	1	0.331	-4.5
COCCn1ccc(O)c(Cc2ccc(Cl)cc2)c1=O	-2.8	.	9.8	0.9	0.456	22.9
O=C(COC(=O)c1ccc2c(c1)C(=O)N(Cc1ccncc1)C2=O)Nc1ccccc1[N+](=O)[O-]	54.4*	.	15.9	0.8	-0.389	-1.0
C=CCNC(=O)/C(C#N)=C/c1ccc2c(c1)OCCO2	-0.6	-0.422	0.1	1	1.44	4.6
CCCCNC(=O)/C=C/c1ccc(S(=O)(=O)Nc2ccc(OC)cc2)cc1	24.6	0.465	15.9	0.8	-0.205	-11.8
COc1ccc(OC)c(C(c2nnnn2C2CCCC2)N2CCN(c3ccc(F)cc3)CC2)c1 (stereo not given)	91.8*	.	25.9	0.7	-0.891	20.5
Cc1ccc(CSc2nnc(-c3ccccc3N)c(=O)[nH]2)cc1	-6.6	0.219	1.8	1	0.334	63.2*

From PubChem BioAssay
